Assay [1] addresses KEAP1 in HEK293T cells (Homo sapiens, UniProt Q14145). The assay is described as follows: KEAP1 degradation in HEK293T cells. It is filed as cell-based. Conditions: HEK293T cells; for KEAP1 degradation efficiency: three lower concentrations, 5 and 24 h; for KEAP1 degradation / expression: 48 h.
For assay [2], the target named is recombinant KEAP1-Kelch domain (Homo sapiens, UniProt Q14145). The experiment in a line: biochemical. Conditions: for reduction in KEAP1 binding affinity compared to inhibitor 2: HTRF biochemical assay. It is filed as binding.
Sequence of recombinant KEAP1-Kelch domain (Q14145 312-624): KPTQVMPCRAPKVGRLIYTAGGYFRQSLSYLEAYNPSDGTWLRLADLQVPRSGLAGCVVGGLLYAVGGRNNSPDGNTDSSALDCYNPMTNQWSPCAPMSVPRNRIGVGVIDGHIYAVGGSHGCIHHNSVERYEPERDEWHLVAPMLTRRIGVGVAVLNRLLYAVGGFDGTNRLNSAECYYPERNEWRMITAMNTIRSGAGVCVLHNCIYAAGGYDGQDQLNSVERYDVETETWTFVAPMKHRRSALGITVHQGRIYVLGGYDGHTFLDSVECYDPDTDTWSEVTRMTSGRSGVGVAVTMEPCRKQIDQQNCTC
Assay [3] relates to NRF2 downstream targets, NQO1 and HO-1. The experiment in a line: NQO1 and HO-1 protein levels in HEK293T and HCA7 cell lines. Format: cell-based. The settings on record: 48 h. Summed up:
(§1)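 HEK293T, HCA7 and A549 cells were grown in DMEM with 10% FBS and pen/strep; BEAS-2B in LHC-9 with pen/strep; all at 37 °C, 10% CO₂. Cells were exposed to test compound for 48 h, lysed, run on 4–12% SDS-PAGE and transferred to nitrocellulose. Blocking was 5% skim milk for 1 h at RT. Probes were anti-KEAP1, CRBN, NQO1 or HO-1, with HRP anti-β-actin loading control and HRP secondaries. Blots represent 3 independent experiments.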

For assay [4], the target named is KEAP1 in HCA7 cells (Homo sapiens, UniProt Q14145). The experiment in a line: KEAP1 degradation in HCA7 cells. The settings on record: 48 h. Format: cell-based. Summed up:
as §1

Sequence of KEAP1 in HEK293T cells (Q14145 whole entry, the tested form may be a part): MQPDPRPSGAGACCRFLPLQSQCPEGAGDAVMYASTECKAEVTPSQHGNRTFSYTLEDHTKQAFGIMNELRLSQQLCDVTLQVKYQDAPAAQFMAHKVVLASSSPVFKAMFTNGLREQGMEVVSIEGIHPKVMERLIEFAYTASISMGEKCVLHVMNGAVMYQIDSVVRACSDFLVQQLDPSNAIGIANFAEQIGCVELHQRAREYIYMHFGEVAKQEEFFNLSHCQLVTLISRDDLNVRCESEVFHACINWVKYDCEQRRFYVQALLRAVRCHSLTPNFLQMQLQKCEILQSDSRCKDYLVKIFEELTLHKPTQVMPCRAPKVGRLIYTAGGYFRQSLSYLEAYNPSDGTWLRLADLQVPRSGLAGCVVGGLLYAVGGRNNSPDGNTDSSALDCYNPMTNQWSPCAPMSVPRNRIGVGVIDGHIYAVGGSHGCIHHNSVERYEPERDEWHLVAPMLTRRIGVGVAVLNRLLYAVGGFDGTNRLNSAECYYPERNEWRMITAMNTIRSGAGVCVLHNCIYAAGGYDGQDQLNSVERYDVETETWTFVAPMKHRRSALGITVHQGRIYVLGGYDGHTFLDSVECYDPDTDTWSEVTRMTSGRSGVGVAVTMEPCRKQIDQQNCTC
Sequence of KEAP1 in HCA7 cells (Q14145 whole entry): as the sequence (Q14145 whole entry, the tested form may be a part) above

For `Cc1ccc(C(CC(=O)O)c2cc(OCCCCNC(=O)COc3cccc4c3C(=O)N(C3CCC(=O)NC3=O)C4=O)c3c(c2)nnn3C)cc1CN1C[C@@H](C)Oc2ccccc2S1(=O)=O` (stereo partly drawn) [Compound 8, 3-(7-(4-(2-((2-(2,6-Dioxopiperidin-3-yl)-1,3-dioxoisoindolin-4-yl)oxy)acetamido)butoxy)-1-methyl-1H-benzo[d][1,2,3]triazol-5-yl)-3-(4-methyl-3-(((R)-4-methyl-1,1-dioxido-3,4-dihydro-2H-benzo[b][1,4,5]oxathiazepin-2-yl)methyl)phenyl)propanoic acid], the “KEAP1 degradation at longer time points” value in assay [1] (48 h and 72 h, comparison of 8 and 14) is “less effective at longer time points of 48 h and 72 h”. Besides, in assay [1], the KEAP1 degradation efficiency entry is reported as “most efficient at degrading KEAP1”. Further, the IC50 in assay [2] was 66 nM.

In the case of `Cc1ccc(C(CC(=O)O)c2cc(OCCNc3cccc4c3C(=O)N(C3CCC(=O)NC3=O)C4=O)c3c(c2)nnn3C)cc1CN1C[C@@H](C)Oc2ccccc2S1(=O)=O` (stereo partly drawn) [Compound 3, 3-(7-(2-((2-(2,6-Dioxopiperidin-3-yl)-1,3-dioxoisoindolin-4-yl)amino)ethoxy)-1-methyl-1H-benzo[d][1,2,3]triazol-5-yl)-3-(4-methyl-3-(((R)-4-methyl-1,1-dioxido-3,4-dihydro-2H-benzo[b][1,4,5]oxathiazepin-2-yl)methyl)phenyl)propanoic acid], the IC50 in assay [2] was determined as 150 nM.

Turning to `Cc1ccc(C(CC(=O)O)c2cc(OCCOCCOCCNc3cccc4c3C(=O)N(C3CCC(=O)NC3=O)C4=O)c3c(c2)nnn3C)cc1CN1C[C@@H](C)Oc2ccccc2S1(=O)=O` (stereo partly drawn) [Compound 11, 3-(7-(2-(2-(2-((2-(2,6-Dioxopiperidin-3-yl)-1,3-dioxoisoindolin-4-yl)amino)ethoxy)ethoxy)ethoxy)-1-methyl-1H-benzo[d][1,2,3]triazol-5-yl)-3-(4-methyl-3-(((R)-4-methyl-1,1-dioxido-3,4-dihydro-2H-benzo[b][1,4,5]oxathiazepin-2-yl)methyl)phenyl)propanoic acid], the IC50 in assay [2] amounted to 120 nM.

On to `Cc1ccc(C(CC(=O)O)c2cc(OCCCCCNC(=O)COc3cccc4c3C(=O)N(C3CCC(=O)NC3=O)C4=O)c3c(c2)nnn3C)cc1CN1C[C@@H](C)Oc2ccccc2S1(=O)=O` (stereo partly drawn) [Compound 9, 3-(7-((5-(2-((2-(2,6-Dioxopiperidin-3-yl)-1,3-dioxoisoindolin-4-yl)oxy)acetamido)pentyl)oxy)-1-methyl-1H-benzo[d][1,2,3]triazol-5-yl)-3-(4-methyl-3-(((R)-4-methyl-1,1-dioxido-3,4-dihydro-2H-benzo[b][1,4,5]oxathiazepin-2-yl)methyl)phenyl)propanoic acid], for which, in assay [2], the IC50 is 86 nM.

For the compound `Cc1ccc(C(CC(=O)O)c2cc(OCCCCCCNC(=O)COc3cccc4c3C(=O)N(C3CCC(=O)NC3=O)C4=O)c3c(c2)nnn3C)cc1CN1C[C@@H](C)Oc2ccccc2S1(=O)=O` (stereo partly drawn) [Compound 10, 3-(7-((6-(2-((2-(2,6-Dioxopiperidin-3-yl)-1,3-dioxoisoindolin-4-yl)oxy)acetamido)hexyl)oxy)-1-methyl-1H-benzo[d][1,2,3]triazol-5-yl)-3-(4-methyl-3-(((R)-4-methyl-1,1-dioxido-3,4-dihydro-2H-benzo[b][1,4,5]oxathiazepin-2-yl)methyl)phenyl)propanoic acid], the KEAP1 degradation efficiency result in assay [1] is listed as “most efficient at degrading KEAP1”. Moreover, the 50% inhibitory concentration (IC50) in assay [2] came out at 127 nM.

`Cc1ccc(C(CC(=O)O)c2cc(OCCCNC(=O)COc3cccc4c3C(=O)N(C3CCC(=O)NC3=O)C4=O)c3c(c2)nnn3C)cc1CN1C[C@@H](C)Oc2ccccc2S1(=O)=O` (stereo partly drawn) [Compound 7, 3-(7-(3-(2-((2-(2,6-Dioxopiperidin-3-yl)-1,3-dioxoisoindolin-4-yl)oxy)acetamido)propoxy)-1-methyl-1H-benzo[d][1,2,3]triazol-5-yl)-3-(4-methyl-3-(((R)-4-methyl-1,1-dioxido-3,4-dihydro-2H-benzo[b][1,4,5]oxathiazepin-2-yl)methyl)phenyl)propanoic acid]: the IC50 in assay [2] stood at 143 nM.

For the compound `Cc1ccc(C(CC(=O)O)c2cc(OCCCCCCCNc3cccc4c3C(=O)N(C3CCC(=O)N(C)C3=O)C4=O)c3c(c2)nnn3C)cc1CN1C[C@@H](C)Oc2ccccc2S1(=O)=O` (stereo partly drawn) [Compound 15, 3-(4-Methyl-3-(((R)-4-methyl-1,1-dioxido-3,4-dihydro-2H-benzo[b][1,4,5]oxathiazepin-2-yl)methyl)phenyl)-3-(1-methyl-7-((7-((2-(1-methyl-2,6-dioxopiperidin-3-yl)-1,3-dioxoisoindolin-4-yl)amino)heptyl)oxy)-1H-benzo[d][1,2,3]triazol-5-yl)propanoic acid], in assay [3], the HO-1 protein expression result is “but not HO-1” and the NQO1 protein expression result is recorded as “upregulated”.

For `Cc1ccc(C(CC(=O)O)c2cc(OCCNC(=O)COc3cccc4c3C(=O)N(C3CCC(=O)NC3=O)C4=O)c3c(c2)nnn3C)cc1CN1C[C@@H](C)Oc2ccccc2S1(=O)=O` (stereo partly drawn) [Compound 6, 3-(7-(2-(2-((2-(2,6-Dioxopiperidin-3-yl)-1,3-dioxoisoindolin-4-yl)oxy)acetamido)ethoxy)-1-methyl-1H-benzo[d][1,2,3]triazol-5-yl)-3-(4-methyl-3-(((R)-4-methyl-1,1-dioxido-3,4-dihydro-2H-benzo[b][1,4,5]oxathiazepin-2-yl)methyl)phenyl)propanoic acid], the IC50 in assay [2] came out at 147 nM.

Regarding `C[S+]([O-])CCCCN=C=S` (stereo not drawn) [sulforaphane, reference compound], in assay [3], the HO-1 protein expression entry was “but not HO-1” and the NQO1 protein expression entry was “upregulated”.

For `Cc1ccc(C(CC(=O)O)c2cc(OCCCNc3cccc4c3C(=O)N(C3CCC(=O)NC3=O)C4=O)c3c(c2)nnn3C)cc1CN1C[C@@H](C)Oc2ccccc2S1(=O)=O` (stereo partly drawn) [Compound 4, 3-(7-(3-((2-(2,6-Dioxopiperidin-3-yl)-1,3-dioxoisoindolin-4-yl)amino)propoxy)-1-methyl-1H-benzo[d][1,2,3]triazol-5-yl)-3-(4-methyl-3-(((R)-4-methyl-1,1-dioxido-3,4-dihydro-2H-benzo[b][1,4,5]oxathiazepin-2-yl)methyl)phenyl)propanoic acid], in assay [2], the IC50 was 267 nM and the “reduction in KEAP1 binding affinity compared to inhibitor 2” value (“reduction … to inhibitor 2” for short) is “greater than 3 fold”.

As for `Cc1ccc(C(CC(=O)O)c2cc(OC(=O)CCCOc3cccc4c3C(=O)N(C3CCC(=O)NC3=O)C4=O)c3c(c2)nnn3C)cc1CN1C[C@@H](C)Oc2ccccc2S1(=O)=O` (stereo partly drawn) [Compound 5, 3-(7-((4-((2-(2,6-Dioxopiperidin-3-yl)-1,3-dioxoisoindolin-4-yl)oxy)butanoyl)oxy)-1-methyl-1H-benzo[d][1,2,3]triazol-5-yl)-3-(4-methyl-3-(((R)-4-methyl-1,1-dioxido-3,4-dihydro-2H-benzo[b][1,4,5]oxathiazepin-2-yl)methyl)phenyl)propanoic acid], in assay [2], the “reduction … to inhibitor 2” value is listed as “greater than 3 fold”.

As for `COc1cc(C(CC(=O)OC(C)(C)C)c2ccc(C)c(CN3C[C@@H](C)Oc4ccccc4S3(=O)=O)c2)cc2nnn(C)c12` (stereo partly drawn) [Compound 17, tert-Butyl 3-(7-methoxy-1-methyl-1H-benzo[d][1,2,3]triazol-5-yl)-3-(4-methyl-3-(((R)-4-methyl-1,1-dioxido-3,4-dihydro-2H-benzo[b][1,4,5]oxathiazepin-2-yl)methyl)phenyl)propanoate], in assay [1], the “KEAP1 degradation / expression” value is given as “no impact”. Also, the “KEAP1 degradation / expression” value in assay [4] is recorded as “no impact”. Further, in assay [3], the HO-1 protein expression entry is recorded as “no impact” and the NQO1 protein expression entry was “no impact”.

Turning to `Cc1ccc(C(CC(=O)OC(C)(C)C)c2cc(OCCCCCCCNc3cccc4c3C(=O)N(C3CCC(=O)NC3=O)C4=O)c3c(c2)nnn3C)cc1CN1C[C@@H](C)Oc2ccccc2S1(=O)=O` (stereo partly drawn) [Compound 16, tert-Butyl 3-(7-((7-((2-(2,6-Dioxopiperidin-3-yl)-1,3-dioxoisoindolin-4-yl)amino)heptyl)oxy)-1-methyl-1H-benzo[d][1,2,3]triazol-5-yl)-3-(4-methyl-3-(((R)-4-methyl-1,1-dioxido-3,4-dihydro-2H-benzo[b][1,4,5]oxathiazepin-2-yl)methyl)phenyl)propanoate], the “KEAP1 degradation / expression” value in assay [1] is “no impact”. Also, in assay [4], the “KEAP1 degradation / expression” value is on record as “no impact”. For the same compound, in assay [3], the HO-1 protein expression result is reported as “no impact” and the NQO1 protein expression result is listed as “no impact”.

As for `Cc1ccc(C(CC(=O)O)c2cc(OCCOCCOCCNC(=O)COc3cccc4c3C(=O)N(C3CCC(=O)NC3=O)C4=O)c3c(c2)nnn3C)cc1CN1C[C@@H](C)Oc2ccccc2S1(=O)=O` (stereo partly drawn) [Compound 12, 3-(7-(2-(2-(2-(2-((2-(2,6-Dioxopiperidin-3-yl)-1,3-dioxoisoindolin-4-yl)oxy)acetamido)ethoxy)ethoxy)ethoxy)-1-methyl-1H-benzo[d][1,2,3]triazol-5-yl)-3-(4-methyl-3-(((R)-4-methyl-1,1-dioxido-3,4-dihydro-2H-benzo[b][1,4,5]oxathiazepin-2-yl)methyl)phenyl)propanoic acid], in assay [2], the IC50 amounted to 563 nM and the “reduction … to inhibitor 2” value is reported as “greater than 3 fold”.

Values taken from article PMC9720105 (Redox Biology, 2022).
